Results as given in ChEMBL document CHEMBL3751813, “Nonpeptidic Amphiphilic Xanthone Derivatives: Structure-Activity Relationship and Membrane-Targeting Properties” (J Med Chem, 2016).
In brackets after ≈: the same amount, converted by molar mass. Activity calls are given as the source filed them. No cut-off for these calls is given here.

Experiments:
Staphylococcus aureus [1] = assay: Induction of membrane disruption in clinical isolates of Staphylococcus aureus DM4001 assessed as membrane integrity incubated for 10 mins by live/dead baclight bacterial viability assay relative to control; format: functional; design: concentration or dose not given beside the values
Method in brief: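 Exponential-phase cells washed in 0.9% saline, OD670 0.3, exposed to compound 10 min at room temperature. Pelleted, resuspended, then stained with SYTO 9 (10 µM) plus propidium iodide (60 µM) 15 min dark. Excitation 485 nm, emission 500–700 nm; green/red ratio converted to % damage using standards of 0–100% isopropanol-killed cells.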

[2] = Selectivity index, ratio of HC50 for hemolytic activity against New Zealand white rabbit RBC to MIC for clinical isolates of Staphylococcus aureus DM4001
Staphylococcus aureus [3] = assay: Induction of membrane permeabilization in clinical isolates of Staphylococcus aureus DM4001 at 10 uM measured for 200 sec by SYTOX green influx assay; format: functional, organism-based
Method in brief: (§1)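 Exponential-phase cells washed twice in 20 mM PBS pH 7 and adjusted to OD620 0.09. Given 3 µM SYTOX Green and kept in the dark until fluorescence was stable, then compound added. Fluorescence followed in a stirred cuvette at ex 504/em 523 nm. Melittin 10 µg/mL was the positive control. Run at least twice; one run reported.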

Bacillus cereus = assay: Antibacterial activity against clinical isolates of Bacillus cereus ATCC 11778 after 24 hrs by […]; format: functional; conditions: ATCC 11778, 24 h
Staphylococcus aureus [4] = assay: Antibacterial activity against clinical isolates of methicillin-resistant Staphylococcus aureus DM21455 after 24 hrs by […]; format: functional; conditions: DM21455, 24 h
Staphylococcus aureus [5] = assay: Antibacterial activity against clinical isolates of methicillin-resistant Staphylococcus aureus DM9808R after 24 hrs by […]; format: functional
Staphylococcus aureus [6] = assay: Antibacterial activity against clinical isolates of Staphylococcus aureus DM4001R after 24 hrs by […]; format: functional
[7] = Membrane permeabilization activity assessed as release of calcein from DOPC liposomes at lipid:compound ratio of => 16 incubated for 30 mins by fluorescence assay; format: ADME; conditions: 0.5 h
Method in brief: (§2)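 Freeze-thawed, extruded, then gel-filtered. Final lipid 50 µM with compound added from DMF (<0.2%). Fluorescence at ex 490/em 520 nm over 30 min; 0.1% Triton X-100 defined 100% lysis.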

[8] = Membrane permeabilization activity assessed as release of calcein from DOPE/DOPG liposomes at lipid:compound ratio of 8 incubated for 30 mins by fluorescence assay; format: ADME; conditions: 0.5 h; method in brief: as §2
[9] = Membrane permeabilization activity assessed as release of calcein from DOPC liposomes at lipid:compound ratio of 4 incubated for 30 mins by fluorescence assay; format: ADME; conditions: 0.5 h; method in brief: as §2
[10] = Hemolytic activity against New Zealand white rabbit RBC after 1 hr by microplate reader analysis; format: ADME, cell-based, Oryctolagus cuniculus, Erythrocyte; conditions: rabbit red blood cells
Method in brief: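 Rabbit RBCs spun from serum at 3,000 rpm for 10 min and washed twice in PBS. Mixed with compound in DMF at 4% v/v RBCs, 1 h at 37 °C. After centrifugation, hemoglobin in the supernatant read at 576 nm. 2% Triton X-100 was the positive control and 1% DMF the negative control.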

[11] = Membrane permeabilization activity assessed as release of calcein from DOPE/DOPG liposomes at lipid:compound ratio of 4 incubated for 30 mins by fluorescence assay; format: ADME; conditions: 0.5 h; method in brief: as §2
[12] = Membrane permeabilization activity assessed as release of calcein from DOPC liposomes at lipid:compound ratio of 8 incubated for 30 mins by fluorescence assay; format: ADME; conditions: 0.5 h; method in brief: as §2
[13] = Membrane permeabilization activity assessed as release of calcein from DOPE/DOPG liposomes at lipid:compound ratio of => 16 incubated for 30 mins by fluorescence assay; format: ADME; conditions: 0.5 h; method in brief: as §2
Staphylococcus aureus [14] = assay: Induction of membrane permeabilization in clinical isolates of Staphylococcus aureus DM4001 assessed as ATP leakage at 50 uM incubated for 10 mins by firefly luciferase based luminometry analysis; format: functional
Method in brief: (§3)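 Exponential-phase cells washed twice in 20 mM PBS pH 7 and set to OD620 0.3. Exposed 10 min at 37 °C, then spun at 4000 rpm for 5 min. Supernatant mixed with luciferase reagent (1 mM DTT, 0.5 mM D-luciferin, 1.25 µg/mL firefly luciferase). Luminescence read over 30 cycles.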

Staphylococcus aureus [15] = assay: Induction of membrane permeabilization in clinical isolates of Staphylococcus aureus DM4001 at 50 uM by SYTOX green uptake assay; format: functional; method in brief: as §1
[16] = Membrane permeabilization activity assessed as release of calcein from DOPE/DOPG large unilamellar vesicles at 0.125 to 0.5 compound:lipid ratio incubated for 30 mins by fluorescence assay; format: ADME; conditions: 0.5 h; method in brief: as §2
Staphylococcus aureus [17] = assay: Induction of membrane permeabilization in clinical isolates of Staphylococcus aureus DM4001 at MIC by SYTOX green uptake assay; format: functional; method in brief: as §1
Staphylococcus aureus [18] = assay: Induction of membrane permeabilization in clinical isolates of Staphylococcus aureus DM4001 assessed as ATP leakage at MIC incubated for 10 mins by firefly luciferase based luminometry analysis; format: functional; method in brief: as §3

With CCN(CC)CCCOc1cc2oc3cc(OCCCN(CC)CC)c(OC)c(CC=C(C)C)c3c(=O)c2c(O)c1CC=C(C)C the Activity (Staphylococcus aureus [1]) was 46.2%, the Selectivity ratio [2] was 20.9 and the Activity (Staphylococcus aureus [3]) was “Active”. For the same molecule, the MIC (Bacillus cereus) was 6.25 µg/mL (≈ 9.81 µM), the MIC (Staphylococcus aureus [4]) was 0.39 µg/mL (≈ 0.612 µM) and the MIC (Staphylococcus aureus [5]) was 0.78 µg/mL (≈ 1.22 µM). For the same molecule, the MIC (Staphylococcus aureus [6]) was 0.78 µg/mL (≈ 1.22 µM).
For COc1c(O)cc2oc3cc(O)c(CCC(C)C)c(O)c3c(=O)c2c1CCC(C)C, the Activity [7] was “Not Active”, the Activity [8] was “Not Active” and the Activity [9] was “Not Active”. For the same molecule, the HC50 at 1 h [10] was over 200 µg/mL, the Activity [11] was “Not Active” and the Activity [12] was “Not Active”. For the same molecule, the MIC (Bacillus cereus) was over 50 µg/mL, the MIC (Staphylococcus aureus [4]) was over 50 µg/mL and the MIC (Staphylococcus aureus [5]) was over 50 µg/mL. The Activity [13] was “Not Active” and the MIC (Staphylococcus aureus [6]) was over 50 µg/mL.
Work on COc1c(OCCCCN2CC[C@H](N(C)C)C2)cc2oc3cc(OCCCCN4CC[C@H](N(C)C)C4)c(CC=C(C)C)c(O)c3c(=O)c2c1CC=C(C)C yielded an Activity (Staphylococcus aureus [14]) of 7.962 µM, a Selectivity ratio [2] of 2.3 and an HC50 at 1 h [10] of 28.9 µg/mL. The MIC (Bacillus cereus) was 6.25 µg/mL (≈ 8.37 µM), the Activity (Staphylococcus aureus [15]) was 58191 cps and the MIC (Staphylococcus aureus [4]) was 6.25 µg/mL (≈ 8.37 µM). The MIC (Staphylococcus aureus [5]) was 6.25 µg/mL (≈ 8.37 µM) and the MIC (Staphylococcus aureus [6]) was 12.5 µg/mL (≈ 16.7 µM).
With CCN(CC)CCCCCCCCCCOc1cc2oc3cc(OCCCCCCCCCCN(CC)CC)c(OC)c(CC=C(C)C)c3c(=O)c2c(O)c1CC=C(C)C the Activity (Staphylococcus aureus [1]) was 100%, the HC50 at 1 h [10] was 200 µg/mL and the Activity (Staphylococcus aureus [3]) was “inactive”. For the same molecule, the MIC (Bacillus cereus) was over 50 µg/mL, the Activity [16] was over 70% and the MIC (Staphylococcus aureus [4]) was over 50 µg/mL. The MIC (Staphylococcus aureus [5]) was over 50 µg/mL and the MIC (Staphylococcus aureus [6]) was over 50 µg/mL.
For CCN(CC)CCOc1cc2oc3cc(OCCN(CC)CC)c(OC)c(CC=C(C)C)c3c(=O)c2c(O)c1CC=C(C)C, the Activity (Staphylococcus aureus [1]) was 64.1%, the HC50 at 1 h [10] was over 200 µg/mL and the Activity (Staphylococcus aureus [3]) was “Active”. The MIC (Bacillus cereus) was over 50 µg/mL, the MIC (Staphylococcus aureus [4]) was over 50 µg/mL and the MIC (Staphylococcus aureus [5]) was over 50 µg/mL. The MIC (Staphylococcus aureus [6]) was over 50 µg/mL.
CCN(CC)CCCCOc1cc2oc3cc(OCCCCN(CC)CC)c(OC)c(CC=C(C)C)c3c(=O)c2c(O)c1CC=C(C)C showed an Activity (Staphylococcus aureus [1]) of 37.8%, an Activity [7] of over 70% and a Selectivity ratio [2] of 50.4. The Activity (Staphylococcus aureus [3]) was “Active”, the MIC (Bacillus cereus) was 3.12 µg/mL (≈ 4.7 µM) and the Activity [16] was over 70%. The Activity (Staphylococcus aureus [17]) was 61679 cps, the MIC (Staphylococcus aureus [4]) was 0.39 µg/mL (≈ 0.587 µM) and the Activity (Staphylococcus aureus [18]) was 2235 nM. It also gave an MIC (Staphylococcus aureus [5]) of 0.78 µg/mL (≈ 1.17 µM), an Activity [13] of over 70% and an MIC (Staphylococcus aureus [6]) of 0.39 µg/mL (≈ 0.587 µM).
In the case of CCN(CC)CCCCCCOc1cc2oc3cc(OCCCCCCN(CC)CC)c(OC)c(CC=C(C)C)c3c(=O)c2c(O)c1CC=C(C)C, the Activity (Staphylococcus aureus [1]) is reported as 45.1%, the Selectivity ratio [2] is reported as 17 and the Activity (Staphylococcus aureus [3]) is reported as “Active”. For the same molecule, the MIC (Bacillus cereus) was 3.12 µg/mL (≈ 4.33 µM), the MIC (Staphylococcus aureus [4]) was 1.56 µg/mL (≈ 2.16 µM) and the MIC (Staphylococcus aureus [5]) was 3.12 µg/mL (≈ 4.33 µM). For the same molecule, the MIC (Staphylococcus aureus [6]) was 1.56 µg/mL (≈ 2.16 µM).
With CCN(CC)CCCCOc1ccc2c(=O)c3c(O)cc(OCCCCN(CC)CC)cc3oc2c1 the Activity [7] was “Not Active”, the Activity [8] was “Not Active” and the Activity [9] was “Not Active”. The HC50 at 1 h [10] was over 200 µg/mL, the Activity [11] was “Not Active” and the Activity [12] was “Not Active”. The MIC (Bacillus cereus) was over 50 µg/mL, the MIC (Staphylococcus aureus [4]) was over 50 µg/mL and the MIC (Staphylococcus aureus [5]) was over 50 µg/mL. The Activity [13] was “Not Active” and the MIC (Staphylococcus aureus [6]) was over 50 µg/mL.
For COc1c(O)cc2oc3cc(O)c(CC=C(C)C)c(O)c3c(=O)c2c1CC=C(C)C [MANGOSTIN], the Activity [7] was under 10%, the Activity [8] was 16% and the Activity [9] was 33.6%. The Selectivity ratio [2] was 4.5, the Activity [12] was 14.1% and the Activity [13] was under 10%. It also gave an MIC (Staphylococcus aureus [6]) of 2 µg/mL (≈ 4.87 µM).
